The source made the active and inactive calls.

Consider three compounds from ChEMBL document CHEMBL4680165, “β-Lactams with antiproliferative and antiapoptotic activity in breast and chemoresistant colon cancer cells” (Eur J Med Chem, 2020).

For one data set, the system named is MCF7. The experiment in a line: Antiproliferative activity against human MCF7 cells assessed as reduction in cell viability after 72 hrs by alamar blue assay. Format: functional, cell-based. Conditions: MCF7, 72 h. Put shortly:
(§1)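 Cells seeded at 5 x 10^3/well (MCF-7) or 1 x 10^4/well (HT-29, HEK-293T) and treated after 24 h with serial dilutions (0.001-100 µM) in 1% v/v ethanol vehicle. Alamar Blue 10% v/v added at 72 h, then 3-5 h at 37 °C in the dark; fluorescence ex 530/em 590 nm. Viability relative to vehicle; IC50 from dose-response curves; mean of three experiments in triplicate.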

A further data set relates to HT-29. The experiment in a line: Antiproliferative activity against human HT-29 cells assessed as reduction in cell viability after 72 hrs by alamar blue assay. Type of data set: functional, cell-based. Conditions: HT-29, 72 h. Put shortly: as §1
Background: Resazurin is reduced to fluorescent resorufin, in cell work by metabolically active cells.

Data set [1] is described as follows: Selectivity index, ratio of IC50 for human MCF7 cells to IC50 for human HT-29 cells assessed as reduction in cell viability after 72 hrs by alamar blue assay. Type of data set: functional.
Data set [2] in a line: Half life of the compound in phosphate buffer at pH 7.4 by HPLC analysis. Format: physicochemical. Put shortly:
(§2)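 Compound stock was 1 mg/mL in mobile phase; 30 µL was diluted into 1 mL phosphate buffer (pH 4, 7.4 or 9) and held at 37 °C. Samples were taken at 0, 5, 30 and 60 min, then hourly to 24 h. Analysis was reverse-phase C18 HPLC with acetonitrile/water mobile phase at 1 mL/min and detection at 254 nm.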

Data set [3] in a line: Half life of the compound in phosphate buffer at pH 9 by HPLC analysis. Format: physicochemical. A digest of the protocol: as §2
Data set [4] in a line: Half life of the compound in phosphate buffer at pH 4 by HPLC analysis. Type of data set: physicochemical. A digest of the protocol:
as §2

A further data set addresses Tubulin (Homo sapiens) (UniProt P68371+Q9H4B7+P0DPH7+P68366+Q13509+Q71U36+P04350+Q3ZCM7+P07437+P68363+Q9BQE3+Q6PEY2+Q13885+Q9BVA1+Q9BUF5). Briefly: Induction of microtubule depolymerization in human MCF7 cells at 1 uM after 16 hrs by immunofluorescence staining based confocal microscopic analysis. Format: cell-based.

For orientation: IC50 means the point on the concentration scale where inhibition reaches its midpoint. What is called half-life is the time needed for the level to fall by half in the phase considered. Read a high half-life as slow loss. As for `COc1ccc([C@H]2[C@H](N)C(=O)N2c2cc(OC)c(OC)c(OC)c2)cc1Cl`, the results for the IC50 in the data set with MCF7 and with HT-29 were 141 nM and 167 nM, respectively. The “Ratio IC50” value in data set [1] is recorded as 0.84. Also, the half-life in data set [2], in data set [3] and in data set [4] was over 24 h throughout.
As for `CC(=O)O[C@H]1C(=O)[C@@]2(C)[C@H]([C@H](OC(=O)c3ccccc3)[C@]3(O)C[C@H](OC(=O)[C@H](O)[C@@H](NC(=O)c4ccccc4)c4ccccc4)C(C)=C1C3(C)C)[C@]1(OC(C)=O)CO[C@@H]1C[C@@H]2O`, the result on Tubulin (Homo sapiens) was Active.
For `COc1ccc([C@H]2[C@H](c3ccccc3)C(=O)N2c2cc(OC)c(OC)c(OC)c2)cc1I`, the IC50 with MCF7 is 648 nM; in the data set on HT-29, 355 nM. Besides, the “Ratio IC50” value in data set [1] came to 1.83. Further, the half-life in data set [2] is 14 h; in data set [3], 5 h; in data set [4], 15 h.
